In experiment [1] the test system is Plasmodium falciparum. Description: In vitro antimalarial activity against chloroquine-sensitive Plasmodium falciparum HB3. The format is functional, organism-based. The essentials:
(§1)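 P. falciparum kept in human erythrocytes in RPMI 1640 with 25 mM HEPES, 32 mM NaHCO3, 10% human serum, under 3% O2/4% CO2/93% N2. 48-h assay at 2% parasitemia, 0.5% hematocrit; DMSO stocks diluted in medium; triplicates. [3H]hypoxanthine (0.5 μCi) added at 24 h, harvested 24 h later; IC50 by probit interpolation of log dose-response.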

Experiment [2] relates to Plasmodium falciparum. The experiment can be described thus: In vitro antimalarial activity against chloroquine-resistant Plasmodium falciparum K1.
In experiment [3] the test system is Mus musculus. Description: Compound was tested in vivo for antimalarial activity against Plasmodium berghei in the mice (Mus musculus) model. The format is functional. The essentials: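 Male random Swiss albino mice, 18-22 g, infected ip with 10^7 P. berghei NS-strain parasitized erythrocytes; ip dosing once daily for four consecutive days starting on infection day; vehicle methanol/PBS/DMSO (2:5:3). Parasitemia read the day after last dose; ED50 (50% suppression vs vehicle-only controls) taken from log dose vs parasitemia plot.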

In experiment [4] the test system is Plasmodium falciparum. The experiment can be described thus: In vitro antimalarial activity against chloroquine-sensitive Plasmodium falciparum K1. The format is functional, organism-based. The method in brief:
as §1

Molecules are shown by their SMILES.

What is called IC50 is the midpoint of a concentration-inhibition curve. A high value points to weaker potency in that assay. Usually ED50 stands for the dose that gives a 50% effect, or the effect in half of the subjects.

As for `C[C@H]1[C@@H](CCOC(=O)c2ccccc2F)O[C@@H]2OC3(C)CC[C@H]4[C@H](C)CC[C@@H]1[C@@]24OO3` (single isomer, unassigned), the IC50 in experiment [1] came to 0.53 nM; in experiment [2] it was 1.12 nM.

In experiment [3], `CO[C@H]1O[C@@H]2O[C@@]3(C)CC[C@H]4[C@H](C)CC[C@@H]([C@H]1C)[C@@]24OO3` [ARTEMETHER] had a 50% effective dose (ED50) of 3.15 mg/kg.

On to `C[C@H]1[C@@H](CCOC(=O)c2ccc(C(F)(F)F)cc2)O[C@@H]2OC3(C)CC[C@H]4[C@H](C)CC[C@@H]1[C@@]24OO3` (single isomer, unassigned), for which the results for the IC50 in experiment [1] and in experiment [2] were 0.59 nM and 14.2 nM, respectively.

For `C[C@H]1[C@@H](CCOC(=O)c2cccc(F)c2)O[C@@H]2OC3(C)CC[C@H]4[C@H](C)CC[C@@H]1[C@@]24OO3` (single isomer, unassigned), the half-inhibitory concentration (IC50) in experiment [1] came to 0.35 nM; in experiment [2] it was 3.78 nM. The same compound yielded an ED50 in experiment [3] of 6.99 mg/kg.

With `C[C@H]1[C@@H](CCOC(=O)c2ccc(F)cc2)O[C@@H]2OC3(C)CC[C@H]4[C@H](C)CC[C@@H]1[C@@]24OO3` (single isomer, unassigned), the IC50 in experiment [1] was 0.69 nM; in experiment [2], 1.92 nM.

Regarding `C[C@@H]1CC[C@H]2[C@@H](C)C(=O)O[C@@H]3O[C@@]4(C)CC[C@@H]1[C@]32OO4` [ARTEMISININ], the IC50 came out at 3.04 nM in experiment [1] and 3.6 nM in experiment [2].

As for `C[C@H]1[C@@H](O)O[C@@H]2O[C@@]3(C)CC[C@H]4[C@H](C)CC[C@@H]1[C@@]24OO3` [ARTENIMOL], the results for the IC50 in experiment [1] and in experiment [2] were 1.04 nM and 2.2 nM, respectively. Besides, the ED50 in experiment [3] amounted to 1.15 mg/kg.

On to `C[C@H]1[C@@H](CCOCc2cccc(F)c2)O[C@@H]2OC3(C)CC[C@H]4[C@H](C)CC[C@@H]1[C@@]24OO3` (single isomer, unassigned), for which the values for the IC50 in experiment [1] and in experiment [2] were 0.32 nM and 6.43 nM, respectively.

For `C[C@H]1[C@@H](CCOCc2ccc(F)cc2)O[C@@H]2OC3(C)CC[C@H]4[C@H](C)CC[C@@H]1[C@@]24OO3` (single isomer, unassigned), the IC50 in experiment [1] amounted to 0.73 nM; in experiment [2], 6.08 nM.

With `C[C@H]1[C@@H](CCOCc2ccccc2C(F)(F)F)O[C@@H]2OC3(C)CC[C@H]4[C@H](C)CC[C@@H]1[C@@]24OO3` (single isomer, unassigned), the figures for the IC50 in experiment [1] and in experiment [2] were 1.64 nM and 3.6 nM, respectively.

As to `C[C@H]1[C@@H](CCO)O[C@@H]2OC3(C)CC[C@H]4[C@H](C)CC[C@@H]1[C@@]24OO3` (single isomer, unassigned), the IC50 in experiment [1] is 3.51 nM; in experiment [2], 6.67 nM. Besides, in experiment [3], the ED50 came out at 7.81 mg/kg.

As to `C[C@H]1[C@@H](CCOCc2ccc(C(F)(F)F)cc2)O[C@@H]2OC3(C)CC[C@H]4[C@H](C)CC[C@@H]1[C@@]24OO3` (single isomer, unassigned), the figures for the IC50 in experiment [1] and in experiment [4] were 4.24 nM and 3.75 nM, respectively.

Turning to `C[C@H]1[C@@H](CCOC(=O)c2cccc(C(F)(F)F)c2)O[C@@H]2OC3(C)CC[C@H]4[C@H](C)CC[C@@H]1[C@@]24OO3` (single isomer, unassigned), the concentration for half-maximal inhibition (IC50) in experiment [1] turned out to be 0.64 nM; in experiment [2], 4.7 nM.

These data come from ChEMBL document CHEMBL1132557, “Novel, potent, semisynthetic antimalarial carba analogues of the first-generation 1,2,4-trioxane artemether” (J Med Chem, 1999).
